Results published in ChEMBL document CHEMBL2424622, “Development of amino-pyrimidine inhibitors of c-Jun N-terminal kinase (JNK): kinase profiling guided optimization of a 1,2,3-benzotriazole lead” (Bioorg Med Chem Lett, 2013).

Legend:
[1] = target: T1, Serine/threonine-protein kinase BRSK2 (Homo sapiens) (UniProt Q8IWQ3); assay: Competitive binding affinity to BRSK2 (unknown origin) at 10 uM in presence of ATP relative to control
T1 sequence (whole entry): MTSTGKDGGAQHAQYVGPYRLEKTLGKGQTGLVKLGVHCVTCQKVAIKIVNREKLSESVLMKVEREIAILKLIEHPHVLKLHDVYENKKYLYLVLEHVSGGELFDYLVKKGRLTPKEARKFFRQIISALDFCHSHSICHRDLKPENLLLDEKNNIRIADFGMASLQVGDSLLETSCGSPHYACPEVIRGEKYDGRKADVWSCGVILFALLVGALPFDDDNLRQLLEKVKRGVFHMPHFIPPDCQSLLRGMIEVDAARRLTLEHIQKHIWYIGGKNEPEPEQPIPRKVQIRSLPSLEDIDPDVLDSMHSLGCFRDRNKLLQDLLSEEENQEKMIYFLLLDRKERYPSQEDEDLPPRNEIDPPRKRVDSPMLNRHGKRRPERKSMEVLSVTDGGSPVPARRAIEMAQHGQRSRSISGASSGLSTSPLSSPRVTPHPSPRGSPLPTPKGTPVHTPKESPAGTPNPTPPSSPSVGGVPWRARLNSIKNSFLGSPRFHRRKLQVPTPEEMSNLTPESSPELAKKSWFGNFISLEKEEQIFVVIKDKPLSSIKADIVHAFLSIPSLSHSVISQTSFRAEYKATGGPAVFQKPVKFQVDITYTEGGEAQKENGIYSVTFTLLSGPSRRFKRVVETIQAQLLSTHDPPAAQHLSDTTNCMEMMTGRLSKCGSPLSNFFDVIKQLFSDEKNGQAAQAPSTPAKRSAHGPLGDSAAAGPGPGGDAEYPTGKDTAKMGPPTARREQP

[2] = target: 5'-AMP-activated protein kinase catalytic subunit alpha-2 (Homo sapiens) (UniProt P54646); assay: Competitive binding affinity to AMPKalpha2 (unknown origin) at 10 uM in presence of ATP relative to control
5'-AMP-activated protein kinase catalytic subunit alpha-2 (Homo sapiens), sequence (P54646 whole entry, looked up): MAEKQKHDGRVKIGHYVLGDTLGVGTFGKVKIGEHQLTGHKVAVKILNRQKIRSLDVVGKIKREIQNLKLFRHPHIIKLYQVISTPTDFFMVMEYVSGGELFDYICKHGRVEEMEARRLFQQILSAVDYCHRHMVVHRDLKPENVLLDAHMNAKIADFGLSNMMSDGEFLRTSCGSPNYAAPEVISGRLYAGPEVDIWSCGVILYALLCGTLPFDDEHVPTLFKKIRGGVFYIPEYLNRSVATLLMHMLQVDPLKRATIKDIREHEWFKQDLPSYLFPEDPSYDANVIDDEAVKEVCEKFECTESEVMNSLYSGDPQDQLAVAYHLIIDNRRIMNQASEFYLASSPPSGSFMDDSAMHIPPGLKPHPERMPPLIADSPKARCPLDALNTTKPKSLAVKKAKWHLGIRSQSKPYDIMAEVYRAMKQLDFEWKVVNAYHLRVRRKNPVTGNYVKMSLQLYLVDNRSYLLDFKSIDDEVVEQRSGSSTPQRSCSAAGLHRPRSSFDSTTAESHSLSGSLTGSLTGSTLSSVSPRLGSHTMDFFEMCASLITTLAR
In short: (§1)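 In vitro ATP-site competition binding assay across a diverse panel of 128 kinases, with each compound tested at a single concentration. Kinase binding is expressed relative to control.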

[3] = target: Macrophage colony-stimulating factor 1 receptor (Homo sapiens) (UniProt P07333); assay: Competitive binding affinity to CSF1R (unknown origin) at 10 uM in presence of ATP relative to control; in short: as §1
Macrophage colony-stimulating factor 1 receptor (Homo sapiens), sequence (P07333 whole entry): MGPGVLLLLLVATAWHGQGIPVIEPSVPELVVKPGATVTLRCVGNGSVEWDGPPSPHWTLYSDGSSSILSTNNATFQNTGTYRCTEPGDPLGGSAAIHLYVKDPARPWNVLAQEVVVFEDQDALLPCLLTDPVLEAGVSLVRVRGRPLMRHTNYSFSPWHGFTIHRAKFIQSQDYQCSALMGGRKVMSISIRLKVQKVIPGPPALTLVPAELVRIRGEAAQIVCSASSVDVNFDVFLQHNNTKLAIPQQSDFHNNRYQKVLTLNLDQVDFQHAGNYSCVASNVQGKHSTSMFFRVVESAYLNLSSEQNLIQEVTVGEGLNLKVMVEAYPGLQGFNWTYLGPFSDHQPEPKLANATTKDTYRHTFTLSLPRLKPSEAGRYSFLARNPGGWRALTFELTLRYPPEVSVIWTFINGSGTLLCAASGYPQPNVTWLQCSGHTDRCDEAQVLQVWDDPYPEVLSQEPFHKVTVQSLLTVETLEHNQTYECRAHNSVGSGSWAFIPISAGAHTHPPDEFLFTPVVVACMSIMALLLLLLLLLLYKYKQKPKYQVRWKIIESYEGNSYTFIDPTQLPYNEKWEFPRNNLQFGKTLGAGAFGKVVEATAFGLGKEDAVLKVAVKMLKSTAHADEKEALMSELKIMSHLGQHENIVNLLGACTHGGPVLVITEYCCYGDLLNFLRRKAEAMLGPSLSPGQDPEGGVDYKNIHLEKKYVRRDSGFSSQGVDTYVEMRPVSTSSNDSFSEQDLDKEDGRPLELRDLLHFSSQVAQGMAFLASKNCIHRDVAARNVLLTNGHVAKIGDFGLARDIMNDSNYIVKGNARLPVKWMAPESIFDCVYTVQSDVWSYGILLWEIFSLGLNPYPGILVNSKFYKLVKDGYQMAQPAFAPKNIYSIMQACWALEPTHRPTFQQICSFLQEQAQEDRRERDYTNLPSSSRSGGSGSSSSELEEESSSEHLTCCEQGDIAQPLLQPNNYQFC

[4] = target: Glycogen synthase kinase-3 alpha (Homo sapiens, UniProt P49840); assay: Competitive binding affinity to GSK3alpha (unknown origin) at 10 uM in presence of ATP relative to control
Glycogen synthase kinase-3 alpha, sequence (P49840 2-483 limits assumed): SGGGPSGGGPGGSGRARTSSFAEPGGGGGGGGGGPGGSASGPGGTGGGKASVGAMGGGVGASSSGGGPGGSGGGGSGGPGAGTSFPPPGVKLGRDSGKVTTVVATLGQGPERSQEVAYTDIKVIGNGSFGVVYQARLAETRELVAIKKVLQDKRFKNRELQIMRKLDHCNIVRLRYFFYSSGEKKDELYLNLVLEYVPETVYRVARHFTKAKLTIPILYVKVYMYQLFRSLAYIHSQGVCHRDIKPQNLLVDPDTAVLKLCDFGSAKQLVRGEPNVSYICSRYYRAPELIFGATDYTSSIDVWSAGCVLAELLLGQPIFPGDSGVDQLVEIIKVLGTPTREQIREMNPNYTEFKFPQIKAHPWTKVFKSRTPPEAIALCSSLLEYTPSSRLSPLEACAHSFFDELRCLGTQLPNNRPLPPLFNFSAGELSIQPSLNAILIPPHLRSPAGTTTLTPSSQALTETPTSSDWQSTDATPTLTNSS
In short: (§2)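 In vitro ATP-site competition binding format, run as one member of a diverse 128-kinase profiling panel. Each compound was tested at a single concentration across the whole panel.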

[5] = target: SRSF protein kinase 2 (Homo sapiens) (UniProt P78362); assay: Competitive binding affinity to SRPK2 (unknown origin) at 10 uM in presence of ATP relative to control
SRSF protein kinase 2 (Homo sapiens), sequence (P78362 whole entry, looked up, the tested form may be a part): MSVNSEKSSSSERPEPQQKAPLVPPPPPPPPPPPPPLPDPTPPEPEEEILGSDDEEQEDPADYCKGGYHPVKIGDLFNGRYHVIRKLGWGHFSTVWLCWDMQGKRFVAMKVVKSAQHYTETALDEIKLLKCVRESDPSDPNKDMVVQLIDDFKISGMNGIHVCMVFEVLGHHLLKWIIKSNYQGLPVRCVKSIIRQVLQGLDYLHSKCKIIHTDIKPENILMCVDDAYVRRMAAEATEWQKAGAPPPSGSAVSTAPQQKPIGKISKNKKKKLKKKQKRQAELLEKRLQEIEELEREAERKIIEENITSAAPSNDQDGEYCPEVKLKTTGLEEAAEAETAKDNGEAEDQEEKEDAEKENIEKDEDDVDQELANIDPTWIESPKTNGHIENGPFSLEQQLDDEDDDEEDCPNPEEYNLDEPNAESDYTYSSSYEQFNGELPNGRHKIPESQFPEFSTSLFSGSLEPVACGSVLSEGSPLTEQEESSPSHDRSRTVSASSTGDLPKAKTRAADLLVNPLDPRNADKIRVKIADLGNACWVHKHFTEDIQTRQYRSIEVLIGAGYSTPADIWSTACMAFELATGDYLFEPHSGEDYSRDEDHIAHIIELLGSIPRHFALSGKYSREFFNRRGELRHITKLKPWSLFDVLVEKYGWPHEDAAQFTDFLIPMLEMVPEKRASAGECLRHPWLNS

[6] = target: T2, Tyrosine-protein kinase JAK3 (Homo sapiens) (UniProt P52333); assay: Competitive binding affinity to JAK3 kinase domain 2 (unknown origin) at 10 uM in presence of ATP relative to control
T2 sequence (whole entry): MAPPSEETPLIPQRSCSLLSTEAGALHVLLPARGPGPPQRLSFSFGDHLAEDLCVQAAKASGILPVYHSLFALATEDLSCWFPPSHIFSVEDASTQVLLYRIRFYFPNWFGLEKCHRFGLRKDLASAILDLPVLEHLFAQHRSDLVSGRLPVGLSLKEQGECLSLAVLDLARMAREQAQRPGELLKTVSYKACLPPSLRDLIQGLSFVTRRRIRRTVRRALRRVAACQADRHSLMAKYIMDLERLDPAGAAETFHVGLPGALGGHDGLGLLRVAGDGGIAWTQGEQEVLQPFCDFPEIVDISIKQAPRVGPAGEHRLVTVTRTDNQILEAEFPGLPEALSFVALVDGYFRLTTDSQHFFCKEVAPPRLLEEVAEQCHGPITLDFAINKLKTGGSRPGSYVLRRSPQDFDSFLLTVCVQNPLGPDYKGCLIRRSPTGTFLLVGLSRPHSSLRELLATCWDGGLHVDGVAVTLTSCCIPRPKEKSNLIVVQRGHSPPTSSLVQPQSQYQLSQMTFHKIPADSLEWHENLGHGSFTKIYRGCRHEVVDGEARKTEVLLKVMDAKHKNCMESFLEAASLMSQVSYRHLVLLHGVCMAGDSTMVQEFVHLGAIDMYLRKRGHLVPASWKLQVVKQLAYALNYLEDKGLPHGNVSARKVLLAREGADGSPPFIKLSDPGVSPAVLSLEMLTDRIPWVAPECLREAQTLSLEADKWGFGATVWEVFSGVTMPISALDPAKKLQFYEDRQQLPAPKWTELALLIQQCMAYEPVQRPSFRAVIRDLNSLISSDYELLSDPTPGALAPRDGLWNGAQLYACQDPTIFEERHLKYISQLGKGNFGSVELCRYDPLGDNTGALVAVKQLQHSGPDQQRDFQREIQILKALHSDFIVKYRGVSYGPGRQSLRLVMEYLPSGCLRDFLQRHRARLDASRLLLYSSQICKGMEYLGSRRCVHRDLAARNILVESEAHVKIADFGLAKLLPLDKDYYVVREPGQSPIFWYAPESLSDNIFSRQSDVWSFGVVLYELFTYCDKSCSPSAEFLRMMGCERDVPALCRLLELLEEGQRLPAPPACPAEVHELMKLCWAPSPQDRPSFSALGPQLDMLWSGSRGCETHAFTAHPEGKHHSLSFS

[7] = target: Cyclin-dependent kinase 11B (Homo sapiens, UniProt P21127); assay: Competitive binding affinity to CDC2L1 (unknown origin) at 10 uM in presence of ATP relative to control; in short: as §2
Cyclin-dependent kinase 11B, sequence (P21127 whole entry): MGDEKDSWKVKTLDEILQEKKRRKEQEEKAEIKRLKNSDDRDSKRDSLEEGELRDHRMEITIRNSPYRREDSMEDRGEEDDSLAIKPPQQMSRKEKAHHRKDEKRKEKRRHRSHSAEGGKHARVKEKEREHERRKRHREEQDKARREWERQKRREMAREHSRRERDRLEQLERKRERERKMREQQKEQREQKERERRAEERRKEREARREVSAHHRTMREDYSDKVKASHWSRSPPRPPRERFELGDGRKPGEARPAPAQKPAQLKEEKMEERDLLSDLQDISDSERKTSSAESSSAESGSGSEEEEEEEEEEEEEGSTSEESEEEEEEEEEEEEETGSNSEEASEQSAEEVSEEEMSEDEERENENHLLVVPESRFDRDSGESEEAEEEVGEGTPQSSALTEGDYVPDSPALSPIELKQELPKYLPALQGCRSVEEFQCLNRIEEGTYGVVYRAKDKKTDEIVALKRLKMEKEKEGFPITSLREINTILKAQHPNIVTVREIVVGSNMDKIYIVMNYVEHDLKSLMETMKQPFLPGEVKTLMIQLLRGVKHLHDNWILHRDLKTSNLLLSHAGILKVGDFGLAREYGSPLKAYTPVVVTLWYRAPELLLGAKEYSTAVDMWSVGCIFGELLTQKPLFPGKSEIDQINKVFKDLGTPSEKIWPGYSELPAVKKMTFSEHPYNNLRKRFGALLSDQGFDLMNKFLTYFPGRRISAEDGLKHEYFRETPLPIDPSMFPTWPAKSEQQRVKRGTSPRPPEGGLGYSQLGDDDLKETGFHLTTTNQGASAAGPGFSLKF

[8] = target: Death-associated protein kinase 1 (Homo sapiens, UniProt P53355); assay: Competitive binding affinity to DAPK1 (unknown origin) at 10 uM in presence of ATP relative to control
Death-associated protein kinase 1, sequence (P53355 whole entry, looked up): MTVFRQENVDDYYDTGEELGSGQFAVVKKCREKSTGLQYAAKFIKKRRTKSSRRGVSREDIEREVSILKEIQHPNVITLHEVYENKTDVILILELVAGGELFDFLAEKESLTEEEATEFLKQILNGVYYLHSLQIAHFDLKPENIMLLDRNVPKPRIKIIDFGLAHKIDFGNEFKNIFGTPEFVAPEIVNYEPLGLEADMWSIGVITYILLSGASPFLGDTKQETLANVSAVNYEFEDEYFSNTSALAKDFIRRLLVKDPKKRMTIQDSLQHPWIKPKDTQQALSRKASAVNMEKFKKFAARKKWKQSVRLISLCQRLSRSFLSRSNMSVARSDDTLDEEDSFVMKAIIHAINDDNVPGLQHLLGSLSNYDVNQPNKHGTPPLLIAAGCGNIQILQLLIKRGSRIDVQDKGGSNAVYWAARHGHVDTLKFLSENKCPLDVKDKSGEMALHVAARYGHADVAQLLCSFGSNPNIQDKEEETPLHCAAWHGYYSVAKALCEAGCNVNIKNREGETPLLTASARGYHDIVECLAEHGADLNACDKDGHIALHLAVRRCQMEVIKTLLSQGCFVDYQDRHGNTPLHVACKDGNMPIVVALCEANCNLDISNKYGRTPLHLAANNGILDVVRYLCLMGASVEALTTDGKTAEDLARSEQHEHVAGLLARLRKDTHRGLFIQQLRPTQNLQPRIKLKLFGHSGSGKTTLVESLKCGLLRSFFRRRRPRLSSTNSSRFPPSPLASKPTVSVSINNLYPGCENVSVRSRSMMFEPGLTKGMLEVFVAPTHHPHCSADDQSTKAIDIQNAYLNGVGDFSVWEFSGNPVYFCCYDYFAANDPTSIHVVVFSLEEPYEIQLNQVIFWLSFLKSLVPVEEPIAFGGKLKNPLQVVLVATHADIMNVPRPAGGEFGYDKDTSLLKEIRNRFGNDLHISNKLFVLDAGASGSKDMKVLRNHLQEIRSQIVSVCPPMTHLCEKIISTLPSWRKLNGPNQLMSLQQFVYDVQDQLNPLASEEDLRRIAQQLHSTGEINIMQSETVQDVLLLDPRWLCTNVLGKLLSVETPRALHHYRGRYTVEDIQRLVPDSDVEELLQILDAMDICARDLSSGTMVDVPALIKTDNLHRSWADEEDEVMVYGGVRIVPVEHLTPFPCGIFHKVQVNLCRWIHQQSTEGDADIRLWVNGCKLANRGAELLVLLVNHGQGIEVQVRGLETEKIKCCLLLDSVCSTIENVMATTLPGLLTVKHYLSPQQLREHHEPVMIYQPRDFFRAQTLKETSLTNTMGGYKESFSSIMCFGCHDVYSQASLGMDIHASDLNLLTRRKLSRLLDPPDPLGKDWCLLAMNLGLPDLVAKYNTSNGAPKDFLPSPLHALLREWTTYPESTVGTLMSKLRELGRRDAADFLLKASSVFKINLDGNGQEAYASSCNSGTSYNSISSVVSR

| Compound | inhibition [1] | inhibition [2] | inhibition [3] | inhibition [4] | inhibition [5] | inhibition [6] | inhibition [7] | inhibition [8] |
| --- | --- | --- | --- | --- | --- | --- | --- | --- |
| O[C@H]1CC[C@H](Nc2nccc(-c3n[nH]c4ccccc34)n2)CC1 | 69% | 89% | 97% | 97% | – | – | – | – |
| O[C@H]1CC[C@H](Nc2nccc(-n3nnc4ccccc43)n2)CC1 | < 50% | 74% | < 50% | 100% | < 50% | < 50% | 100% | 98% |
| CS(=O)(=O)CCCOc1cccc2c1ccn2-c1ccnc(N[C@H]2CC[C@H](C(=O)N3CCC(O)CC3)CC2)n1 | – | – | – | > 85% | – | – | > 85% | > 85% |

Continued, in another order:

| inhibition [1] | inhibition [2] | inhibition [3] | inhibition [4] | inhibition [5] | inhibition [6] | inhibition [7] | Compound | inhibition [8] |
| --- | --- | --- | --- | --- | --- | --- | --- | --- |
| < 50% | < 50% | < 50% | 91% | < 50% | < 50% | 97% | O[C@H]1CC[C@H](Nc2nccc(-n3ccc4ccccc43)n2)CC1 | < 50% |
| < 50% | < 50% | 74% | 99% | < 50% | < 50% | 97% | O[C@H]1CC[C@H](Nc2nccc(-n3ncc4ccccc43)n2)CC1 | < 50% |
